For assay [1], the system named is Mus musculus. Nature of the assay: Tested in vivo for the analgesic activity by measuring the delay in response to noxious heat stimuli (D'Amour-Smith tail-flick method) in mice upon subcutaneous administration; 7.4-24.4. The assay is classed as functional. The settings on record: sc. In outline:
(§1)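 Compounds were given as racemic hydrobromide salts. The vehicle, also used as the control in both the tail-flick and the phenylquinone writhing tests, was distilled water with a few drops of Tween 80.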

For assay [2], the system named is Mus musculus. Description: Tested in vivo for the analgesic activity by measuring the inhibition of phenyl-p-quinone- induced writhing (PQW) in mice upon subcutaneous administration; 2.1-2.9. The format is functional. The settings on record: sc. In outline:
as §1
(In general: In writhing tests, fewer writhes than in controls are read as antinociception.)

Assay [3] has as its system Mus musculus. Nature of the assay: Tested in vivo for the analgesic activity by measuring the inhibition of phenyl-p-quinone- induced writhing (PQW) in mice upon subcutaneous administration; 2.6-3.4. The format is functional. Conditions: sc. In outline: as §1
The next assay addresses Opioid receptor (Rattus norvegicus, UniProt P33533+P34975+P33535). Nature of the assay: Tested for In vitro binding constant for Opioid receptors by measuring the inhibition of stereospecific binding of [3H]naloxone in rat brain homogenates. The assay is classed as tissue-based.
Assay [4] concerns Mus musculus. Nature of the assay: Tested in vivo for the analgesic activity by measuring the delay in response to noxious heat stimuli (D'Amour-Smith tail-flick method) in mice upon subcutaneous administration. The format is functional. Conditions: sc. In outline:
as §1
In general terms: Thermal pain tests record how soon the animal reacts.

Assay [5] has as its system Mus musculus. Nature of the assay: Tested in vivo for the analgesic activity by measuring the inhibition of phenyl-p-quinone- induced writhing (PQW) in mice upon subcutaneous administration; 2.2-2.7. The assay is classed as functional. The settings on record: sc. In outline: as §1
In assay [6] the test system is Mus musculus. Nature of the assay: Tested in vivo for the analgesic activity by measuring the inhibition of phenyl-p-quinone- induced writhing (PQW) in mice upon subcutaneous administration; 3.2-4.4. The assay is classed as functional. The settings on record: sc. The procedure, abridged: as §1
For assay [7], the system named is Mus musculus. Nature of the assay: Tested in vivo for the analgesic activity by measuring the inhibition of phenyl-p-quinone- induced writhing (PQW) in mice upon subcutaneous administration; 7.2-21.9. The format is functional. The settings on record: sc. In outline:
as §1

The species named for assay [8] is Mus musculus. Nature of the assay: animal or person. Conditions: sc.
In assay [9] the test system is Mus musculus. Nature of the assay: Tested in vivo for the analgesic activity by measuring the inhibition of phenyl-p-quinone- induced writhing (PQW) in mice upon subcutaneous administration; 0.20-0.36. The assay is classed as functional. Conditions: sc. In outline: as §1

The source of these data is ChEMBL document CHEMBL1121599, “Synthesis and analgesic activity of some 5-(4-hydroxyphenyl)-2-azabicyclo[3.2.1]octanes” (J Med Chem, 1980).

A word on the ED50: it is the dose at which the effect has come halfway, by size or by number of responders. High values mean a need for a large dose, low ones an effect at a small dose. As to `CC(C)=CCN1CC[C@]2(C)c3cc(O)ccc3C[C@H]1[C@H]2C` [(+)-PENTAZOCINE], the median effective dose (ED50) in the assay with Mus musculus [1] is 14.6 mg/kg; in the assay on Mus musculus [2], 2.4 mg/kg.
For orientation: IC50 means the concentration that gives 50% inhibition. On to `Oc1ccc(C23CCC(C2)N(CC2CC2)CC3)cc1` (stereo not drawn), for which the ED50 with Mus musculus [3] was 3 mg/kg; in the assay on Mus musculus [4], above 25 mg/kg. This compound also had an IC50 on Opioid receptor of 2780 nM.
Turning to `Oc1ccc(C23CCC(C2)N(CCc2ccccc2)CC3)cc1` (stereo not drawn), the ED50 was 2.5 mg/kg with Mus musculus [5] and above 25 mg/kg with Mus musculus [4]. Further, at Opioid receptor, the IC50 came to 340 nM.
As for `CCCN1CCC2(c3ccc(O)cc3)CCC1C2` (stereo not drawn), the values for the ED50 with Mus musculus [6] and in the assay on Mus musculus [4] were 3.7 mg/kg and above 25 mg/kg, respectively. The same compound came in with a 50% inhibitory concentration (IC50) at Opioid receptor of 6980 nM.
As to `CN1CCC2(c3ccc(O)cc3)CCC1C2` (stereo not drawn), the ED50 with Mus musculus [7] was 10.8 mg/kg; in the assay on Mus musculus [4] it was above 25 mg/kg. On Opioid receptor, this compound gave an IC50 of 7290 nM.
As for `CN1CC[C@]23c4c5ccc(O)c4O[C@H]2[C@@H](O)C=C[C@H]3[C@H]1C5` [MORPHINE], the ED50 in the assay filed under Mus musculus [8] turned out to be 0.68 mg/kg.
Take `O=C(CCCN1CCC2(c3ccc(O)cc3)CCC1C2)c1ccc(F)cc1` (stereo not drawn): the figures for the ED50 with Mus musculus [9] and with Mus musculus [4] were 0.27 mg/kg and above 25 mg/kg, respectively. Further, the IC50 on Opioid receptor is recorded as 268 nM.
